Data published in ChEMBL document CHEMBL1152726, “Discovery of small molecule human C5a receptor antagonists” (Bioorg Med Chem Lett, 2009).
Activity calls are given as the source filed them. The calls are words filed in the database; no cut-off is given here.

Key:
[1] = Metabolic stability in human liver microsomes assessed as intrinsic clearance
[2] = target: T1, C5a anaphylatoxin chemotactic receptor 1 (Homo sapiens, UniProt P21730); test: Antagonist activity at human recombinant C5a receptor in HEK cells assessed as inhibition of C5a-induced calcium mobilization; format: functional, cell-based, HEK293
T1 sequence (P21730 whole entry): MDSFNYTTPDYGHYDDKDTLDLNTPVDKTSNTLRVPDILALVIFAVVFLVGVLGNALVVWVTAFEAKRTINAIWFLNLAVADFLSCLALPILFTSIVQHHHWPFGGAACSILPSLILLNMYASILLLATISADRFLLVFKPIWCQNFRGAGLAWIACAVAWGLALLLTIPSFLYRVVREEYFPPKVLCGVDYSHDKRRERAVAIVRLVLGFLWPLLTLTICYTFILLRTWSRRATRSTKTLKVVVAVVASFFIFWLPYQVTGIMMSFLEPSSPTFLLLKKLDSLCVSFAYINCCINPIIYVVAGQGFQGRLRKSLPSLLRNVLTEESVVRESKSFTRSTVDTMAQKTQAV

[3] = Metabolic stability in Sprague-Dawley rat hepatocytes assessed as intrinsic clearance measured per 10^6 cells
[4] = target: T1, C5a anaphylatoxin chemotactic receptor 1; test: Displacement of [125I]C5a from human recombinant C5a receptor expressed in HEK cells by membrane binding assay
[5] = target: T2, C5a anaphylatoxin chemotactic receptor 1 (Rattus norvegicus) (UniProt P97520); test: Antagonist activity at rat recombinant C5a receptor expressed in HEK cells assessed as inhibition of C5a-induced calcium mobilization at 30 uM; format: functional, cell-based; settings: HEK293
T2 sequence (whole entry): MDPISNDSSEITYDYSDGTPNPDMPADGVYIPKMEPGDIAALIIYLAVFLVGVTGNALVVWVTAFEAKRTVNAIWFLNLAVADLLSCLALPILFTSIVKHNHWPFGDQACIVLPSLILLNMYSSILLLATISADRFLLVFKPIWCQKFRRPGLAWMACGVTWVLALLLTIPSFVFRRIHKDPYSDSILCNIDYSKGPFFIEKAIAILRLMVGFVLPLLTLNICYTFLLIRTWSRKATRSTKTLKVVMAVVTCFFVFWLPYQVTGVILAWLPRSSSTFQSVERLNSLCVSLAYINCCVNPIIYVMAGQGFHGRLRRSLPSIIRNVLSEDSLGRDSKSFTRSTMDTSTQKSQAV
Method in brief: (§1)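 Non-human (dog, mouse or rat) recombinant C5aR cell lines tested for antagonism of C5a-stimulated intracellular calcium mobilization. Values are means of at least two experiments.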

[6] = target: T3, C5a anaphylatoxin chemotactic receptor 1 (Canis lupus familiaris) (UniProt P30992); test: Antagonist activity at dog recombinant C5a receptor expressed in HEK cells assessed as inhibition of C5a-induced calcium mobilization at 30 uM; format: functional, cell-based; settings: HEK293; method in brief: as §1
T3 sequence (whole entry): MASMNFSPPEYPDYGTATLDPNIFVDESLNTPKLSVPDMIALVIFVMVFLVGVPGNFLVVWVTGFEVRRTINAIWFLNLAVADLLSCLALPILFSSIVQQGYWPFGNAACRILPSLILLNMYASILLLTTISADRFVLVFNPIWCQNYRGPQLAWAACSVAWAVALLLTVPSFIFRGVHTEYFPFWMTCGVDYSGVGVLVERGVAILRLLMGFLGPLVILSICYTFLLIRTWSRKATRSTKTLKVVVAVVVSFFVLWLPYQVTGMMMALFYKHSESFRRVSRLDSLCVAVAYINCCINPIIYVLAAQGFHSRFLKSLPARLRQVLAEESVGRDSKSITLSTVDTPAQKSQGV

[7] = target: T1, C5a anaphylatoxin chemotactic receptor 1; test: Displacement of [Alexa647]C5a from human recombinant C5a receptor expressed in HEK cells by whole cell binding assay; format: cell-based, HEK293
Method in brief: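 Whole-cell FMAT competition binding measured inhibition of Alexa-647-labeled C5a binding to HEK-293 cells co-expressing human recombinant C5aR and Gα16. pIC50 derived; values are means of at least two experiments.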

[8] = target: T4, C5a anaphylatoxin chemotactic receptor 1 (Mus musculus) (UniProt P30993); test: Antagonist activity at mouse recombinant C5a receptor expressed in HEK cells assessed as inhibition of C5a-induced calcium mobilization at 30 uM; format: functional, cell-based; settings: HEK293; method in brief: as §1
T4 sequence (whole entry): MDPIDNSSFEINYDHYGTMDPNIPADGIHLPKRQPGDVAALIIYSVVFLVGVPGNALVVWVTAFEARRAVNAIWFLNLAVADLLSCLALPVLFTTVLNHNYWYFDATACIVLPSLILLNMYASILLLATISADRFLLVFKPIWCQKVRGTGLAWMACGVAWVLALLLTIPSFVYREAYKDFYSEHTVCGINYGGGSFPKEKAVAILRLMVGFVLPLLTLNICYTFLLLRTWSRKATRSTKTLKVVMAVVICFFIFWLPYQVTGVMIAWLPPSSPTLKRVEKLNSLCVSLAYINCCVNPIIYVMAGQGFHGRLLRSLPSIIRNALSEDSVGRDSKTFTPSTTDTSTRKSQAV

[9] = target: T1, C5a anaphylatoxin chemotactic receptor 1; test: Displacement of from human recombinant C5a receptor expressed in HEK cells by membrane binding assay in presence
[10] = Lipophilicity, log D at pH 7.4; settings: buffer
[11] = target: T1, C5a anaphylatoxin chemotactic receptor 1

| SMILES | microsomal CLint ([1]; liver microsomes) [µL/min/mg] | IC50 [2] [nM] | hepatocyte CLint [3] [µL/min/1e6 cells] | logD [10] | other results |
| --- | --- | --- | --- | --- | --- |
| COc1ccc(N(C(=O)c2occc2C)C(C(=O)NC[C@@H](C)O)c2ccccc2F)c(OC)c1 (some centres undefined) | 126 | 20 | 87 | – | – |
| COc1ccc(N(C(=O)c2ccccc2)C(C(=O)NC[C@H](C)O)c2ccccc2F)c(OC)c1 (some centres undefined) | – | > 100 | – | – | – |
| COc1ccc(N(C(=O)c2ccccc2)C(C(=O)NC(C)CN(C)C)c2ccccc2F)c(OC)c1 (centres undefined) | 135 | 1000 | 33 | – | – |
| COc1ccc(N(C(=O)c2ccco2)C(C(=O)NC2CCCC2)c2ccccc2F)c(OC)c1 (centres undefined) | > 150 | 126 | > 150 | – | IC50 [4]: 3160 nM; Activity [5]: inactive; Activity [6]: inactive; IC50 [7]: 79.4 nM; Activity [8]: inactive; IC50 [9]: 251 nM |
| COc1ccc(N(C(=O)c2ccoc2Cl)C(C(=O)NC[C@@H](C)O)c2ccccc2F)c(OC)c1 (some centres undefined) | 48 | 316 | 33 | 2.4 | – |
| COc1ccc(N(C(=O)c2ccccc2)C(C(=O)O)c2ccccc2F)c(OC)c1 (centres undefined) | – | > 10000 | – | – | – |
| COc1ccc(N(C(=O)c2ccccc2)C(C)C(=O)NC2CCCC2)c(OC)c1 (centres undefined) | – | > 10000 | – | – | – |
| COc1ccc(N(C(C)=O)C(C(=O)NC2CCCC2)c2ccccc2F)c(OC)c1 (centres undefined) | – | 794 | – | – | – |
| COc1ccc(N(C(=O)c2ccccc2)C(C(=O)NC[C@@H](C)O)c2ccccc2F)c(OC)c1 (some centres undefined) | 104 | 63.1 | > 150 | 2.55 | – |
| COc1ccc(N(C(=O)c2occc2CN(C)C)C(C(=O)NC[C@@H](C)O)c2ccccc2F)c(OC)c1 (some centres undefined) | 12 | 3160 | < 3 | – | – |
| CN(C(=O)c1ccccc1)C(C(=O)NC1CCCC1)c1ccccc1F (centres undefined) | – | > 10000 | – | – | – |
| COc1ccc(N(C(=O)c2ccoc2C)C(C(=O)NC[C@@H](C)O)c2ccccc2F)c(OC)c1 (some centres undefined) | 134 | 39.8 | 75 | – | – |
| COc1ccc(N(C(=O)c2ccccc2)C(C(=O)NC2CCCC2)c2ccccc2F)c(OC)c1 (centres undefined) | – | 25.1 | – | 3.9 | IC50 [4]: 794 nM; Activity [5]: inactive; Activity [6]: inactive; IC50 [7]: 39.8 nM; Activity [8]: inactive; EC50 [11]: 123 nM; IC50 [9]: 31.6 nM |
| COc1ccc(N(C(=O)c2occc2CO)C(C(=O)NC[C@@H](C)O)c2ccccc2F)c(OC)c1 (some centres undefined) | – | – | 8 | 1.4 | microsomal CLint ([1]; microsomes): 12 µL/min/mg |
| COCc1ccoc1C(=O)N(c1ccc(OC)cc1OC)C(C(=O)NC[C@@H](C)O)c1ccccc1F (some centres undefined) | 76 | 100 | 35 | 2 | – |
| COc1ccc(N(C(=O)c2occc2Cl)C(C(=O)NC[C@@H](C)O)c2ccccc2F)c(OC)c1 (some centres undefined) | 148 | 200 | 59 | 2.2 | – |
